Activity calls are given as the source filed them. The rule behind the calls is not given here.
Legend:
Plasmodium falciparum [1] = test: Antiplasmodial activity against Plasmodium falciparum 3D7 trophozoites infected in human erythrocytes assessed as [3H]hypoxanthine incorporation into nucleic acid after 30 hrs by beta-scintillation counting; format: functional, organism-based
Plasmepsin II [2] = biological target: T1, Plasmepsin II (Plasmodium falciparum, UniProt P46925); test: Inhibition of Plasmodium falciparum plasmepsin-2
T1 sequence (P46925 whole entry): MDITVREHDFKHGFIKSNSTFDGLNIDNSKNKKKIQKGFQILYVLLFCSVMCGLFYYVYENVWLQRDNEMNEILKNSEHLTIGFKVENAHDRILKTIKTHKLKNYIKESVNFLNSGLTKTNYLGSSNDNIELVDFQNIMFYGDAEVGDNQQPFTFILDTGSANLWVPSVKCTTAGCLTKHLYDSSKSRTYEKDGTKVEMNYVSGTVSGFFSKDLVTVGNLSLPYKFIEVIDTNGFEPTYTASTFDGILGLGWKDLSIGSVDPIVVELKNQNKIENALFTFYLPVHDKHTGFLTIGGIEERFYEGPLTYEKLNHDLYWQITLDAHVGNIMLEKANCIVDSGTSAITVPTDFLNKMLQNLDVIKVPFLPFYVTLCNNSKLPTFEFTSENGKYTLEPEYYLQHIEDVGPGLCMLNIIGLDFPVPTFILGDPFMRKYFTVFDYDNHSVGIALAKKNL

[3] = Selectivity ratio of Ki for human cathepsin D to Ki for Plasmodium falciparum plasmepsin-2
[4] = biological target: Plasmepsin II (Plasmodium falciparum) (UniProt P46925); test: Inhibition of Plasmodium falciparum plasmepsin-2 expressed in Escherichia coli BL21 (DE3) at 1 uM after 30 min by FRET assay
Sequence of Plasmepsin II (Plasmodium falciparum) (P46925 125-453 limits assumed): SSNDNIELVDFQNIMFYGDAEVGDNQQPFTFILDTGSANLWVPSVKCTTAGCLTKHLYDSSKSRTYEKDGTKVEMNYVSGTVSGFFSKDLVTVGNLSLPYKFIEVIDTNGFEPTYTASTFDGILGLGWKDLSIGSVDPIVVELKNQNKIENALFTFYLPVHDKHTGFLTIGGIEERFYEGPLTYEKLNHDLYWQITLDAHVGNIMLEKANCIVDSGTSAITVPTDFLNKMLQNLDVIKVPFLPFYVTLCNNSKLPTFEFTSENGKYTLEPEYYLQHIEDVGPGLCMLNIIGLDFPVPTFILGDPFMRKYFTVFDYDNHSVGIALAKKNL

[5] = biological target: Plasmepsin II (Plasmodium falciparum) (UniProt P46925); test: Inhibition of Plasmodium falciparum plasmepsin-2 expressed in Escherichia coli BL21 (DE3) at 1 uM after 1 to 2 hrs
[6] = biological target: Plasmepsin II (Plasmodium falciparum) (UniProt P46925); test: Inhibition of Plasmodium falciparum plasmepsin-2 expressed in Escherichia coli BL21 (DE3) assessed as residual activity at 1 uM measured after overnight dialysis by spun column chromatography
Plasmepsin II [7] = biological target: T1, Plasmepsin II; test: Competitive inhibition of Plasmodium falciparum plasmepsin-2 expressed in Escherichia coli BL21 (DE3) after 30 min by FRET assay
Procedure, shortened: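 Recombinant mature Plm II from inclusion bodies, refolded and activated in 0.1 M sodium citrate pH 4.7, stored in 20 mM Tris-HCl pH 8.5 with 0.25 M NaCl. FRET assay in NaOAc buffer pH 5.0 using 2.5 nM enzyme and 1 μM DABCYL-Glu-Arg-Nle-Phe-Leu-Ser-Phe-Pro-EDANS substrate. Inhibitor, enzyme and substrate incubated 30 min at 37 C; EDANS fluorescence read at excitation 336 nm.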

[8] = biological target: Plasmepsin II (Plasmodium falciparum) (UniProt P46925); test: Irreversible inhibition of Plasmodium falciparum plasmepsin-2 expressed in Escherichia coli BL21 (DE3) at 1 uM measured after overnight dialysis by spun column chromatography
Cathepsin D = Cathepsin D (Homo sapiens, UniProt P07339); test: Inhibition of human cathepsin D after 30 mins by FRET assay
Sequence of Cathepsin D (P07339 65-162 limits assumed): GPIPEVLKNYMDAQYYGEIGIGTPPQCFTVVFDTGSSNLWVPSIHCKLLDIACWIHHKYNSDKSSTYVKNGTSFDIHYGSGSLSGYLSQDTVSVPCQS
Sequence of Cathepsin D (P07339 169-412 limits assumed): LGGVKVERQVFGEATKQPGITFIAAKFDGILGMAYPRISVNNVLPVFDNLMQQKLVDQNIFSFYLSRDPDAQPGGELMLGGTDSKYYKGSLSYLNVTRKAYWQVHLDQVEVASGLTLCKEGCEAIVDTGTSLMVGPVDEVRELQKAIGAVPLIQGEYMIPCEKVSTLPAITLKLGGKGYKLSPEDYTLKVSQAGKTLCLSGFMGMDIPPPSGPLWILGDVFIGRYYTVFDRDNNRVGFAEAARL

[9] = Selectivity ratio of IC50 for human cathepsin D to IC50 for Plasmodium falciparum plasmepsin-2 expressed in Escherichia coli BL21 (DE3)
CHO [10] = test: Cytotoxicity against CHO cells at 10 uM after 24 hrs by MTS assay; format: cell-based, Cricetulus griseus; details: chinese hamster
Plasmepsin II [11] = biological target: T1, Plasmepsin II; test: Inhibition of Plasmodium falciparum plasmepsin-2 expressed in Escherichia coli BL21 (DE3) after 40 min by Kitz-Wilson plot analysis
[12] = biological target: Plasmepsin II (Plasmodium falciparum) (UniProt P46925); test: Inhibition of Plasmodium falciparum plasmepsin-2 expressed in Escherichia coli BL21 (DE3) at compound to substrate ratio of 1:1 to 1: 5 after 2 hrs by FRET assay
CHO [13] = test: Cytotoxicity against CHO cells at 100 ug/mL after 24 hrs by MTS assay; format: cell-based, Cricetulus griseus; details: chinese hamster
CHO [14] = test: Cytotoxicity against CHO cells at 250 ug/mL after 24 hrs by MTS assay; format: cell-based, Cricetulus griseus; details: chinese hamster
Plasmodium falciparum [15] = test: Antiplasmodial activity against Plasmodium falciparum infected in human erythrocytes assessed as inhibition of parasite growth; format: functional; details: read-out: ED50 (the source's name)
[16] = Selectivity ratio of Ki for human cathepsin D to Ki for Plasmodium falciparum recombinant plasmepsin-2
Plasmodium falciparum [17] = test: Antiplasmodial activity against Plasmodium falciparum assessed as inhibition of parasite growth at 20 uM; format: functional

| IC50 (Plasmodium falciparum [1]) [nM] | inhibition [4] | inhibition [5] [%] | Activity [6] [%] | IC50 (Plasmepsin II [7]) [nM] | inhibition [8] | IC50 (Cathepsin D) [nM] | Ratio IC50 [9] | Compound | Activity (CHO [10]) | also measured |
| --- | --- | --- | --- | --- | --- | --- | --- | --- | --- | --- |
| 5000 |  |  |  |  |  |  |  | Cc1cccc(C)c1OCC(=O)N[C@@H](Cc1ccccc1)[C@@H](O)C[C@H](CC(C)C)NC(=O)[C@H](C(C)C)N1CCCNC1=O |  | Ki (Plasmepsin II [2]): 357 nM; Ratio Ki [3]: 10 |
| 9200 | Active | 76.9 | 36.1 | 22 | inactive | 50 | 10.6 | C#CCNC(=O)[C@H](Cc1ccccc1)NC(=O)C[C@H](O)[C@H](Cc1ccccc1)NC(=O)[C@@H](NC(=O)c1ccccn1)C(C)C | Non-toxic |  |
|  | 88.2% | 76.9 | 88 | 141 | inactive | 50 | 1.4 | CC(C)C[C@H](NC(=O)[C@H](CC#N)NC(=O)C[C@H](O)[C@H](Cc1ccccc1)NC(=O)[C@@H](NC(=O)c1ccccn1)C(C)C)C(N)=O | Non-toxic |  |
|  | Active | 76.9 |  | 28 | Active | 50 | 3.3 | CC(C)C[C@H](NC(=O)[C@H](CCl)NC(=O)C[C@H](O)[C@H](Cc1ccccc1)NC(=O)[C@@H](NC(=O)c1ccccn1)C(C)C)C(N)=O | Non-toxic | Ki (Plasmepsin II [11]): 35.7 nM; inhibition [12]: Active; Activity (CHO [13]): Non-toxic; Activity (CHO [14]): Non-toxic |
| 5000 |  |  |  |  |  |  |  | Cc1ccc(-c2ccc(C[C@H](NC[C@H](O)[C@H](Cc3ccccc3)NC(=O)[C@@H](NC(=O)c3ccccn3)C(C)C)C(N)=O)cc2)cc1 |  | EC50 (Plasmodium falciparum [15]): 1600 nM |
| 5000 |  |  |  |  |  |  |  | CC(C)C[C@H](NC(=O)[C@H](C)NC(=O)C[C@H](O)[C@H](Cc1ccccc1)NC(=O)[C@@H](NC(=O)c1ccccn1)C(C)C)C(N)=O |  | Ratio Ki [16]: 38; inhibition at 20 µM (Plasmodium falciparum [17]): 54% |
| 5000 |  |  |  |  |  |  |  | CC(C)C[C@H](NC(=O)[C@H](C)NC(=O)C[C@H](O)[C@H](COCc1ccc(Br)cc1)NC(=O)[C@@H](NC(=O)c1ccccn1)C(C)C)C(N)=O |  | Ki (Plasmepsin II [2]): 0.5 nM |
| 7700 | Active | 76.9 |  | 333 | Active | 50 |  | C#CC[C@H](NC(=O)C[C@H](O)[C@H](Cc1ccccc1)NC(=O)[C@@H](NC(=O)c1ccccn1)C(C)C)C(=O)N[C@@H](CC(C)C)C(N)=O | Non-toxic | Ki (Plasmepsin II [11]): 333 nM; inhibition [12]: Active |

| Compound | IC50 (Plasmodium falciparum [1]) [nM] | inhibition [4] | inhibition [5] [%] | Activity [6] [%] | IC50 (Plasmepsin II [7]) [nM] | inhibition [8] | IC50 (Cathepsin D) [nM] | Ratio IC50 [9] | Activity (CHO [10]) | also measured |
| --- | --- | --- | --- | --- | --- | --- | --- | --- | --- | --- |
| CC(C)CC(=O)N[C@H](C(=O)N[C@H](C(=O)N[C@@H](CC(C)C)[C@@H](O)CC(=O)N[C@@H](C)C(=O)N[C@@H](CC(C)C)[C@@H](O)CC(=O)O)C(C)C)C(C)C |  | 82.8% | 97.8 | 85.2 |  |  |  |  |  |  |
